Compound activity (PubChem BioAssay)
Shown are actives, neighbours in structure and some others; about 2.6% of the full set was active somewhere.
SENP7 block: SENP7 protease inhibitors, primary screen, biochemical, luminescence, uHTS. recombinant SENP7, Z-RLRGG-aminoluciferin luminescence, 40 min. inhibition, % at 5 µM. 330,000 compounds, 1.5% hits. AID 434973, 2010;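 active = inhibition above about 50% at the single test dose, limit read from the data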;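 note: plate controls were DMSO with enzyme for no effect and no enzyme buffer wells for full effect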
Target sequence (Q9BQF6 706-1050 limits assumed): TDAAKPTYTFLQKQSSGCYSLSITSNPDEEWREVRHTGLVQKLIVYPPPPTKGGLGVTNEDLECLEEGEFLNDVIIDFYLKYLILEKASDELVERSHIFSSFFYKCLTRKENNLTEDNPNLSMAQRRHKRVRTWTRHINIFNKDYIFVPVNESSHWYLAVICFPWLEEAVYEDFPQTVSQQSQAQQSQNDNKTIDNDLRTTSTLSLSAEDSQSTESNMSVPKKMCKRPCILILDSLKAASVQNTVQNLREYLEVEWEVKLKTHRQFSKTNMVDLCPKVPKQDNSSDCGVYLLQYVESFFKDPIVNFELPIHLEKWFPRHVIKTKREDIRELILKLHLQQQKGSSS
Platelet DG rel: inhibitors of platelet dense granule secretion, primary screen, cell-based, MLPCN, human platelets | 300,000 compounds, 0.22% hits | inhibition, %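 (compounds screened at 7.5 µM in platelet-rich plasma)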 | human platelet-rich plasma, SFLLRN dense granule ATP release, luminescence;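 active = mean replicate score, as percent of positive control, at or above 50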
SENP8 block-1: SENP8 protease inhibitors, primary screen, biochemical, luminescence | Sentrin-specific protease 8 (Homo sapiens), Q96LD8 | purified SENP8, Z-RLRGG-aminoluciferin cleavage | inhibition, % at 10 µM | 330,000 compounds, 1.2% hits; in the data active = inhibition above about 50%
SENP1 FRET inh: human SENP1 catalytic domain inhibitors, primary screen, biochemical, FRET, uHTS; Sentrin-specific protease 1 (Homo sapiens), Q9P0U3; recombinant SENP1 catalytic domain, CyPet-SUMO1-YPet FRET cleavage; inhibition, % at 10 µM; 360,000 compounds, 0.21% hits;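 active = inhibition at least 30% at 10 µM, raw YFP signal under a set limit, fluorescence ratio 0.5 to 1.5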;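 note: 0% = enzyme with DMSO and 100% = no enzyme wells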
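Test system: human SENP1 catalytic domain; medium: Tris pH 8 buffer plus EDTA, NaCl, BME, BSA, NP40, catalase; incubation: 50 min reaction at room temperature; technique: FRET, CFP and YFP emission; controls: no-enzyme low control and enzyme-plus-DMSO high control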
SENP6 block: SENP6 protease inhibitors, primary screen, biochemical, luminescence, uHTS. Sentrin-specific protease 6 (Homo sapiens), Q9GZR1. inhibition, % at 10 µM. Recombinant SENP6 catalytic domain, aminoluciferin luminescence. 330,000 compounds, 1.8% hits;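 active = inhibition above about 50% at the single tested dose, limit read from the data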;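 note: plate controls were DMSO wells with enzyme for no effect and DMSO wells lacking enzyme for full effect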
SENP8 block-2: human SENP8 protease inhibitors, primary screen, biochemical, fluorescence, Nedd8 protein substrate, uHTS | inhibition, % at 20 µM | 360,000 compounds, 0.64% hits | Sentrin-specific protease 8 (Homo sapiens), Q96LD8 | AID 602440, 2012 | recombinant SENP8; in the data active = inhibition mostly above about 40%, no sharp cut-off; inactive = mostly below about 27%
SENP8 conf: human SENP8 protease inhibitors, confirmation, biochemical, Nedd8 protein substrate, single concentration; shares compounds with SENP8 block-2; purified SENP8, Nedd8-AMC/pro-Nedd8 cleavage fluorescence, 30 min; inhibition, % at 25 µM; 1,400 compounds, 15% hits; in the data active = inhibition mostly above about 39%, no sharp cut-off; inactive = mostly below about 34%
* hit, by the source's call; / = no result given.

SMILES	SENP7 block	Platelet DG rel	SENP8 block-1	SENP1 FRET inh	SENP6 block	SENP8 block-2	SENP8 conf
O=C(Nc1nccs1)C1CCCCN1S(=O)(=O)c1ccccc1 (stereo not given)	-6	7	1	1	14	45*	-1
CCCCCCCCN1C(=O)[C@H](CC(=O)NCc2ccc(C)o2)C[C@@]2(C(=O)OCC)CCC=C12	/	/	/	-3	/	14	/
COc1ccc(C(=O)N=c2sccn2C)cc1	17	3	-8	2	14	-117	/
Cc1cccc(C)c1NC(=O)C(c1ccc(C#N)cc1)n1c(=O)c(-c2ccccc2)nc2ccccc21 (stereo not given)	/	/	/	-1	/	-366	/
O=[N+]([O-])c1ccc(N2CCN(Cc3ccccc3)CC2)c2c1no[n+]2[O-]	/	/	/	36*	/	42*	83*
CC(=O)Nc1ccc(NC(=O)C(C)OC(=O)CCCN=C2NS(=O)(=O)c3ccccc32)cc1 (stereo not given)	-15	-8	-5	-2	-6	2	/
COC(=O)[C@]12CCCCC=C1N(CCC1=CCCCC1)C(=O)[C@H](CC(=O)N1CCCC1)C2	/	/	/	0	/	8	/
COc1ccc(NC(=O)c2cccc(S(=O)(=O)N3CCOCC3)c2)cn1	0	-37	6	1	-3	80*	5
C=CCN1C=C2C(=O)C(C)(OC(=O)c3cccs3)C(=O)C=C2C=C1CCCC(=O)OC (stereo not given)	5	1	-1	-25	5	20	/
Cc1cc(O)c(C(C)C)cc1N=Cc1cc([N+](=O)[O-])ccc1O	14	-17	-1	-1	25	73*	21
CCOC(=O)N1CCN(C(=O)Nc2ccc3nc(C)sc3c2)CC1	-2	2	-3	-32	-4	-122	/
Cc1cccc(CSc2nc3c(c(-c4cccs4)c2C#N)CN(C)CC3)c1	1	-10	6	18	-3	40*	4
COc1ccccc1CNC(=O)[C@H](C)NC(=O)C1CCN(C(=O)[C@@H]2CCCN2C(=O)OC(C)(C)C)CC1	-1	-2	8	-1	1	45*	14
Cc1ccccc1C(=O)N1CCN(c2ccc([N+](=O)[O-])c(NCc3ccco3)c2)CC1	-7	3	-3	1	-10	53*	26
O=C(CCCN1C(=O)/C(=C/c2ccccc2)SC1=S)N1CCOCC1	21	-24	23	2	43	15	/
COC(=O)c1cc(=O)nc(NN=C2c3ccccc3-c3ccccc32)s1	/	/	/	5	/	38*	25
O=S1(=O)NC2c3ccccc3CC2O1 (stereo not given)	13	0	-3	0	15	46*	57*
COc1cc(Cl)c(C)cc1NC(=O)c1ccc(NS(=O)(=O)c2ccc(F)c(F)c2)cc1	0	-6	-2	5	2	16	/
NC(=S)Cc1nc2n(n1)Cc1ccccc1-2	-5	9	-4	6	-9	3	/
CC1CC(=O)N(CC(=O)Nc2ccc(F)cc2F)c2ccccc2S1(=O)=O (stereo not given)	3	3	4	1	0	13	/
COc1ccc(N2C(=O)[C@@H]3[C@H](C2=O)[C@H]2c4ccccc4C=CN2[C@@H]3C(=O)Nc2ccccc2)cc1	-4	/	-7	-26	20	44*	80*
N#CC(c1ccccc1)c1ccc([N+](=O)[O-])cc1 (stereo not given)	/	/	/	1	/	1	/
CCOC(=O)c1ccc(NC(=O)CN2CCc3ccccc3C2)cc1	-4	-1	-4	-4	11	49*	47*
O=C1c2cccc3cccc(c23)C(=O)C1(O)O	-3	-3	9	2	17	52*	40
Cc1cc2nn(-c3cccc4ccccc34)nc2cc1N	12	-5	-4	-17	13	-353	/
Cc1csc(NC(=O)CSc2nc3nc(C)cc(C)n3n2)n1	-10	/	-7	2	-2	18	/
